In ChEMBL document CHEMBL5532647, “Design, synthesis, ADME and biological evaluation of benzylpiperidine and benzylpiperazine derivatives as novel reversible monoacylglycerol lipase (MAGL) inhibitors” (Eur J Med Chem, 2024):
In brackets after ≈: the same amount, converted by molar mass. Activity calls are given as the source filed them. The rule behind the calls is not given here.

Assays:
[1] = target: T1, Monoglyceride lipase (Homo sapiens, UniProt Q99685); test: Inhibition of human recombinant MAGL using 4-nitrophenylacetate as substrate incubated for 30 mins by microplate reader analysis
T1 sequence (Q99685 whole entry): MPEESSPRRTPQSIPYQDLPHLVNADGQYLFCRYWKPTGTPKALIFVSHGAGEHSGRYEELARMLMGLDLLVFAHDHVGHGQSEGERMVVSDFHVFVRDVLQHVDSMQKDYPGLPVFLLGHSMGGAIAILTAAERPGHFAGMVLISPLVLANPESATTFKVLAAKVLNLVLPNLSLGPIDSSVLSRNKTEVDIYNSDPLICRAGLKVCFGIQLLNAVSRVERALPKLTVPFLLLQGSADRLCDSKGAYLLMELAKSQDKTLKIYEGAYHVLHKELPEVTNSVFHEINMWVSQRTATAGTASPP

[2] = target: T2, Monoacylglycerol lipase ABHD6 (Mus musculus) (UniProt Q8R2Y0); test: Displacement of TAMRA-FP from mouse brain ABHD6 at 10 uM incubated with compound for 5 mins followed by ABPP assay; format: tissue-based
T2 sequence (whole entry): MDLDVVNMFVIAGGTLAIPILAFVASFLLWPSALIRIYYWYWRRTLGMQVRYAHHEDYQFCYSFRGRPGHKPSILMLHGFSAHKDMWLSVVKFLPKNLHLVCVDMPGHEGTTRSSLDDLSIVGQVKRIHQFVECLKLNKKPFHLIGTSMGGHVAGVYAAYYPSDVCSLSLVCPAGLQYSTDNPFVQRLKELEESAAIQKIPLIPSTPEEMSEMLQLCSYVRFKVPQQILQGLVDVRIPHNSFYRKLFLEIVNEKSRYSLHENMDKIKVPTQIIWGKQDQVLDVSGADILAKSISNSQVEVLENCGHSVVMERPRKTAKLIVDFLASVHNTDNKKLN
Method in brief: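 Mouse brain membranes (2 mg/mL final, in PBS) preincubated 25 min at 25 °C with test compound (10 μM final) or DMSO vehicle. Controls: JZL-184, URB597 4 μM, WWL70 10 μM, THL, MAFP 5 μM. TAMRA-FP 125 nM final added for 5 min at 25 °C. Reaction stopped with Laemmli buffer, 3 min at 25 °C then 10 min at 90 °C. Separation by 10% SDS-PAGE, fluorescence scanning, three independent experiments.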

[3] = target: T3, Monoglyceride lipase (Mus musculus) (UniProt O35678); test: Displacement of TAMRA-FP from mouse brain MAGL at 1 uM incubated with compound for 5 mins followed by ABPP assay; format: tissue-based
T3 sequence (whole entry): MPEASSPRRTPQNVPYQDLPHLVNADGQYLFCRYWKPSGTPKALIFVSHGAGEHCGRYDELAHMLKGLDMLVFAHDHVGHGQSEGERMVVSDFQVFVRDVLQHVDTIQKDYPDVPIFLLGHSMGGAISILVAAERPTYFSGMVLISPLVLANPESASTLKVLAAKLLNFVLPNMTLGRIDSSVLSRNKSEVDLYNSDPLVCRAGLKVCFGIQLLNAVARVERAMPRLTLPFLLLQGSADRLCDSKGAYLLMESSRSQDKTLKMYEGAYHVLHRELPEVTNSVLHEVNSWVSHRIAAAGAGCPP

[4] = Permeability of the compound assessed as membrane retention rate by PAMPA method; format: ADME
Method in brief: (§1)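 Donor solution made from 1 mM DMSO stock diluted in 25 mM phosphate buffer pH 7.4 to 500 μM final. Filter coated with 1% (w/v) phosphatidylcholine in dodecane. Acceptor was 1:1 v/v DMSO/phosphate buffer. Sandwich incubated 5 h at room temperature. Compound in donor and acceptor wells quantified by UV/LC-MS.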

[5] = Apparent permeability of the compound by PAMPA method; format: ADME; method in brief: as §1
[6] = Thermodynamic aqueous solubility of the compound by LC-MS/MS analysis; format: physicochemical; settings: read-out: Therm_solubility
Method in brief: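 Solid compound (1 mg) shaken overnight in 1 mL distilled water at room temperature. Suspension passed through a 0.45 μm nylon filter. Dissolved compound quantified in triplicate by UV/LC-MS or LC-MS/MS against a calibration curve of compound in methanol.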

[7] = Metabolic stability in human liver microsome in presence of NADPH-regenerating system by UV/LC-MS analysis; format: ADME; settings: microsomes
Method in brief: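 Compound incubated 1 h at 37 °C with human liver microsomes (0.2 mg/mL) and an NADPH-regenerating system (NADPH 0.2 mM, NADP+ 1 mM, glucose-6-phosphate 4 mM, G6PDH 4 unit/mL, MgCl2 48 mM) in 25 mM phosphate buffer pH 7.4. Quenched with acetonitrile, then centrifuged. Parent and metabolites measured by UV/LC-MS. Percent unmetabolized obtained against reference solutions; three independent experiments.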

[8] = Stability in human plasma measured after 24 hrs by UV/LC-MS analysis; format: ADME, cell-free; settings: read-out: Stability
Method in brief: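 Compound (2 mM) incubated at 37 °C in pooled human plasma (55.7 mg protein/mL) with HEPES 25 mM, NaCl 140 mM, pH 7.4. Samples taken at 0–24 h and precipitated with cold acetonitrile. After centrifugation, supernatant analysed by UV/LC-MS. Three independent experiments.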

Structure (SMILES) | IC50 [1] [µM] | further results
O=C(c1cccc(O)c1)N1CCC(Cc2cccc(Sc3cccc(C(F)(F)F)n3)c2)CC1 | 0.0132 | –
CN(Cc1cccc(-c2ccncc2)c1)C(=O)Oc1ccc(-c2ccc(C(N)=O)cc2)cc1 | – | Activity [2]: Active
O=C(c1cccc(O)c1)N1CCC(Cc2cc(Sc3cc(C(F)(F)F)ccn3)ccc2F)CC1 | 0.0225 | –
O=C(c1cccc(O)c1)N1CCC(Cc2ccc(O)c(Sc3cc(C(F)(F)F)ccn3)c2)CC1 | 0.0612 | –
O=C(Nc1cc(O)cc(C(=O)N2CCC(Cc3cccc(Sc4cc(C(F)(F)F)ccn4)c3)CC2)c1)c1ccccc1 | 0.149 | –
O=C(Oc1ccc([N+](=O)[O-])cc1)N1CCC(C(O)(c2ccc3c(c2)OCO3)c2ccc3c(c2)OCO3)CC1 | – | Activity [3]: Active
COc1ccc(Sc2cc(C(F)(F)F)ccn2)cc1CC1CCN(C(=O)c2cccc(O)c2)CC1 | 0.0491 | –
O=C(c1ccc(Sc2ccccc2)c(O)c1)N1CCC(Cc2cccc(Sc3cc(C(F)(F)F)ccn3)c2)CC1 | 0.242 | –
O=C(c1cc(O)cc(Sc2ccccc2)c1)N1CCC(Cc2cccc(Sc3cc(C(F)(F)F)ccn3)c2)CC1 | 0.0448 | –
COc1ccc(CC2CCN(C(=O)c3cccc(O)c3)CC2)cc1Sc1cc(C(F)(F)F)ccn1 | 0.0144 | –
O=C(c1ccc(Sc2cccc(C(F)(F)F)c2)cc1)C1CCN(C(=O)c2cc(O)ccc2F)CC1 | – | R% [4]: 47%; Papp [5]: 1.83 ×10⁻⁶ cm/s; solubility thermodynamic [6]: 0.129 ng/mL (≈ 0.256 nM); Stability [7]: 90.71%; remaining at 24 h [8]: > 99%
O=C(c1cc(O)ccc1Sc1ccccc1)N1CCC(Cc2cccc(Sc3cc(C(F)(F)F)ccn3)c2)CC1 | 0.0323 | –
O=C(c1cccc(O)c1)N1CCC(Cc2cc(Sc3cc(C(F)(F)F)ccn3)ccc2O)CC1 | 0.0208 | –
O=C(Nc1ccc(O)cc1C(=O)N1CCC(Cc2cccc(Sc3cc(C(F)(F)F)ccn3)c2)CC1)c1ccccc1 | 0.112 | –
O=C(c1cccc(O)c1)N1CCC(Cc2cccc(Sc3ccc(C(F)(F)F)cn3)c2)CC1 | 0.0404 | –
O=C(c1cccc(O)c1)N1CCC(Cc2cccc(Sc3ncccc3C(F)(F)F)c2)CC1 | 0.0071 | –
O=C(Nc1ccc(C(=O)N2CCC(Cc3cccc(Sc4cc(C(F)(F)F)ccn4)c3)CC2)cc1O)c1ccccc1 | > 1 | –
